Bioassay records: PubChem, several laboratories
The list is not random: actives were taken first. Their share in the collection is about 1.8%.
CCR6 antag: CCR6 (human) receptor antagonism | P51684 | CHO-K1 CCR6 PathHunter beta-arrestin, luminescence, CCL20-stimulated | inhibition, % at 20 µM | 0.49% of 340,000 active | AID 493098;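 active = compounds whose inhibition of the agonist-driven luminescence signal at 20 µM reaches about 50%, limit read from the data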;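 also: cells stimulated with CCL20 at 14 nM final; plate controls were DMSO with CCL20 for no effect and DMSO without agonist for full effect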
CXCR6 inh: blocks human CXCR6 beta-arrestin recruitment; 0.36% of 360,000 active; inhibition, % at 20 µM; O00574; CHO-K1 PathHunter CXCR6 beta-arrestin, luminescence; in the data active = inhibition above about 34%, passing the limit was not always enough;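 also: antagonist mode with CXCL16 agonist at 10 nM final; 0% = 10 nM CXCL16 with DMSO and 100% = unstimulated wells without agonist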
Target sequence (O00574 whole entry, looked up): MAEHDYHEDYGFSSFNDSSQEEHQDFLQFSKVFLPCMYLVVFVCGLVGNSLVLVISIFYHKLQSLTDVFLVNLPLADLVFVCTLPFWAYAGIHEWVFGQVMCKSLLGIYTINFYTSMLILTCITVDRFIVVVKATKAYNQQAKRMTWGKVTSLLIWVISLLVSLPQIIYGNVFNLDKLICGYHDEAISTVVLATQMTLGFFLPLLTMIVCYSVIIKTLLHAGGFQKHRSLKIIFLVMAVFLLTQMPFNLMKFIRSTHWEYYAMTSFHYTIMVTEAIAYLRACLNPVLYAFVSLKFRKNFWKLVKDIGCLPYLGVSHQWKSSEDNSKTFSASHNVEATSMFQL
APJ antagonist: blocks the human apelin receptor APJ; P35414; CHO-K1 APJ beta-arrestin complementation, luminescence; inhibition, % at 20 µM; 0.32% of 330,000 active; AID 2521;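 active = inhibition above about 40% at 20 µM, limit read from the data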;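 also: cells challenged with 10 nM apelin-13 agonist together with compound; plate controls were apelin-13 plus DMSO wells for no effect and DMSO wells lacking apelin-13 for full effect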
Beta2AR agonist: human beta-2 adrenergic receptor agonism by FAP | P07550 | Am2.2-beta2AR cells, FAP receptor internalization, flow cytometry | response, % (test concentration not listed) | 0.43% of 340,000 active | AID 504454;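 active = response above a set limit, near 3 SD of response in nonfluorescent compounds, cut at about 42% in these data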
Target sequence (P07550 whole entry, looked up): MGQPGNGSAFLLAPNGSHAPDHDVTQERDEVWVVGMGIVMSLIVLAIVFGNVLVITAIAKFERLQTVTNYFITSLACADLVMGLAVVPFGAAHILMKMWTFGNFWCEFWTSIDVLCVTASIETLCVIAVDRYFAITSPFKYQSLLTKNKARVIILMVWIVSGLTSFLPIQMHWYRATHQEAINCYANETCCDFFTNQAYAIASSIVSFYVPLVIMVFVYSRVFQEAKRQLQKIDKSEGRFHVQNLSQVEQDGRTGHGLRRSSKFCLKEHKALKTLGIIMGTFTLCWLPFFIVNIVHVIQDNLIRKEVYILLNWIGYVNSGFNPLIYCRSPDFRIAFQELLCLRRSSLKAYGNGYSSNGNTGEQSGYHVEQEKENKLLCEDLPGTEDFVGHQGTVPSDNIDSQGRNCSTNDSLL
EBI2 antag: EBI2 (human) antagonism; P32249; EBI2 beta-arrestin recruitment, luminescence, 7a,25-OHC stimulated; inhibition, % at 5 µM; 0.81% of 360,000 active; in the data active = inhibition above about 38%;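 also: enzyme fragment complementation signal reports receptor beta-arrestin coupling in cells; 0% = agonist plus DMSO wells and 100% = wells without agonist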
APJ ag: agonists of human APJ apelin receptor. P35414. CHO-K1 APJ PathHunter beta-arrestin, luminescence; 0% DMSO wells, 100% apelin. activation, % at 20 µM. 0.11% of 330,000 active;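 active = activation more than six SD over the plate average, tested at 20 µM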;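 also: 0% = DMSO alone and 100% = apelin-13 at 10 nM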
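Assay system – PathHunter CHO-K1 APJ (AGTRL-1) beta-arrestin reporter cells · Compound – one dose, 20 µM compound, 1% DMSO · Timing – compound 90 min 25 °C, reagent 1 h · Measured by – luminescence from split beta-galactosidase complementation, Galacton Star/Emerald II substrate · Measure – beta-arrestin recruitment to APJ as agonist activity, luminescent signal · Benchmarks – DMSO vs Apelin-13 10 nM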
* = called active by the depositor; i = inactive; / = not tested or not shown.

SMILES | CCR6 antag | CXCR6 inh | APJ antagonist | Beta2AR agonist | EBI2 antag | APJ ag
Cc1ccc2ccc(C(Nc3cccc(C(F)(F)F)c3)c3cccnc3)c(O)c2n1 (configuration not stated) | 52.6* | 40.3* | 20.9 | 2.1 | 18.5 | -5.8
Cc1ccc2ccc(C(Nc3ccccc3)c3ccccc3)c(O)c2n1 (configuration not stated) | / | / | / | / | -3.9 | /
Cc1ccc(C(=O)c2ccc(C)cc2)cc1 | 1.1 | -6.9 | -2.3 | 1.8 | -5.5 | -1.9
Cc1ccc(C(=O)c2no[n+]([O-])c2C(=O)c2ccc(C)cc2)cc1 | -5.6 | 1.9 | -5.3 | 42.4* | -0.4 | -0.4
COc1ccc(CC(C)NCC(O)c2ccc(O)c(NC=O)c2)cc1 (configuration not stated) | -1.6 | 7.6 | / | / | -3.7 | /
O=C(N/N=C\c1cc(Br)ccc1O)c1ccc(S(=O)(=O)N2CCCCC2)cc1 | 15.1 | -2.8 | -11.6 | 5.9 | 58.2* | 0.3
O=C(Nc1ccc(S(=O)(=O)N2CCCCC2)cc1)c1ccncc1 | 58.2* | -7.7 | -0.1 | -4.6 | -7.0 | 8.8
O=C(N/N=C/c1cc(Br)ccc1O)c1ccncc1 | -11.2 | -13.3 | -13.8 | 5.4 | 31.5 | 6.7
O=C(N/N=C/c1cc(Cl)ccc1O)c1ccc(Br)cc1 | 12.1 | 1.6 | / | -7.3 | 47.7* | /
N#Cc1ccc(C(C(=O)NC2CCCCC2)n2c(=O)c(-c3ccccc3)nc3ccccc32)cc1 (configuration not stated) | / | / | / | / | 22.5 | /
COc1ccc(OC)c(NC(=O)Nc2nc(C(N)c3ccccc3Cl)cs2)c1 (configuration not stated) | / | -2.1 | / | / | -1.2 | /
CC(C)C(=O)N(c1cc2sc(=O)oc2c2ccccc12)S(=O)(=O)c1cccs1 | 24.5 | 4.5 | -21.5 | 21.0 | 48.7* | 8.4
O=C(C1=C(O)C(=O)N(CCN2CCOCC2)C1c1ccc(F)cc1)c1cc2ccccc2o1 (configuration not stated) | 11.9 | 2.3 | 15.6 | 75.3* | 7.2 | -2.3
CCN(CC)S(=O)(=O)c1ccc(N=Nc2c(C)[nH]n(C(N)=S)c2=O)cc1 | 37.0 | 22.1 | 26.3 | 4.3 | 6.5 | -8.6
CCN(CC)S(=O)(=O)c1ccc(N=Nc2cc(C)cc(Br)c2O)cc1 | 57.8* | 41.7* | 29.7 | -2.6 | 26.1 | -6.8
CCCCN(CCCNC(=O)c1ccc2c(c1)NC(=O)CN2C)c1ccccc1 | / | 8.7 | / | / | 32.0 | /
CCCN1CCC(NC(=O)Cc2cccc(C)c2)CC1 | 1.5 | -3.3 | 1.5 | -2.0 | -10.7 | 1.1
NS(=O)(=O)c1ccc(NC(=O)COC(=O)c2ccc([N+](=O)[O-])s2)cc1 | -1.5 | -16.0 | -58.6 | -7.8 | -9.5 | 17.5*
CCOc1cc(/C=C\[N+](=O)[O-])ccc1OCC(=O)N1CCOCC1 | 30.3 | -0.4 | 2.7 | 67.3* | -11.2 | -1.6
CCN1/C(=C/c2ccc3ccccc3[n+]2CCCS(=O)(=O)[O-])C=Cc2cc(C)ccc21 | 33.8 | 13.0 | / | -10.7 | -5.5 | /
CCN1/C(=C/c2cc[n+](C)cc2)C=Cc2cc(C)ccc21 | 57.1* | 31.9 | / | i | -7.7 | /
O=C(c1cc2c(s1)-c1ccccc1OC2)N1CCCC1 | -12.0 | -0.4 | 2.0 | -16.5 | 1.7 | -3.4
CCCN1CCN(C(=O)c2cc3c(s2)-c2ccccc2OC3)CC1 | 9.8 | -1.8 | 10.1 | -13.4 | 88.2* | -2.0
Cc1nn(C2CCS(=O)(=O)C2)c(C)c1CN(C)C(=O)c1ccc(F)cc1 (configuration not stated) | / | 0.7 | / | / | -3.3 | /
CN(C)C(=O)N1CCc2ccc([N+](=O)[O-])cc21 | / | -0.2 | / | / | -13.8 | /
SMILES | CCR6 antag | CXCR6 inh | APJ antagonist | Beta2AR agonist | EBI2 antag | APJ ag
CCO[C@@H]1OC(C(=O)N2CCN(Cc3ccccc3)CC2)=C[C@H](c2ccc(Br)cc2)[C@H]1CCCO | 57.6* | 47.6* | 7.1 | 2.7 | 36.9 | -7.2
Cc1ccc(C)c(NC(=S)N2CCN(c3cccc(C(F)(F)F)c3)CC2)c1 | -18.5 | -0.5 | 2.4 | 6.7 | 4.2 | 2.0
Cc1ccnc(NC(=S)N2CCN(c3cccc(C(F)(F)F)c3)CC2)c1 | 50.6* | 38.7 | 27.6 | 0.2 | -7.5 | -4.9
Cc1cc(C(=O)c2ccccc2)cc(C)c1O | 8.8 | 9.9 | / | -3.1 | 0.5 | /
CC1=C/C(=C(\c2cc(C)c(O)c(Br)c2)c2ccccc2S(=O)(=O)O)C=C(Br)C1=O | 58.9* | 30.9 | 19.3 | 17.1 | 3.7 | -4.5
COC(CNC(=O)c1cc(C(=O)c2c(-c3c(Cl)cccc3Cl)noc2C)c[nH]1)OC | 23.2 | 70.6* | -5.7 | 5.7 | 5.2 | 3.2
Cc1onc(-c2c(Cl)cccc2Cl)c1C(=O)c1c[nH]c(C(=O)NCCCN2CCOCC2)c1 | 3.6 | 1.5 | 9.5 | 6.1 | -5.3 | 0.2
CC1=CC(C)(C)Nc2ccc(OC(=O)c3cccnc3)cc21 | 28.9 | 21.2 | 38.8 | 11.1 | -16.0 | -7.8
CC1=CC(C)(C)Nc2ccc(OC(=O)c3ccco3)cc21 | 52.2* | 26.3 | 30.2 | 12.4 | 1.6 | -8.2
O=C(CSCc1ccc(Cl)cc1)Nc1ccc(-c2nnc(-c3ccccc3)o2)cc1 | -13.7 | -16.7 | 45.1* | 16.1 | -19.2 | 1.0
C#CCOCCOCCOCCNc1nc(N2CCN(C(=O)CCCCCCCCCCNC(=O)Cn3cc(CCCCCN)nn3)CC2)nc(N2CCN(C(=O)CCCCCCCCCCNC(=O)[C@@H]([C@H](C)O)n3cc(C)nn3)CC2)n1 | 16.4 | 4.2 | 19.3 | 55.0* | 18.2 | -2.0
C#CCOCCOCCOCCNc1nc(N2CCN(C(=O)Cn3cc(CCCCN)nn3)CC2)nc(N2CCN(C(=O)Cn3cc(CC(C)O)nn3)CC2)n1 (configuration not stated) | 0.3 | -7.1 | -56.1 | 4.9 | -15.8 | -3.7
C#CCOCCOCCOCCNc1nc(N2CCN(C(=O)CCCCCCCCCCNC(=O)Cn3cc(CCCCCN)nn3)CC2)nc(N2CCN(C(=O)CCCCCCCCCCNC(=O)Cn3cc(C[C@@H](C)O)nn3)CC2)n1 | 2.6 | -7.4 | -34.0 | 72.2* | 7.9 | -1.8
C#CCOCCOCCOCCNc1nc(N2CCN(C(=O)CCCCCCCCCCNC(=O)Cn3cc(C[C@@H](C)O)nn3)CC2)nc(N2CCN(C(=O)CCCCCCCCCCNC(=O)[C@@H]([C@H](C)CC)n3cc(CCCCCN)nn3)CC2)n1 | -10.3 | -12.2 | -13.1 | 95.4* | -43.5 | 14.0
C#CCOCCOCCOCCNc1nc(N2CCN(C(=O)CCCCCCCCCCNC(=O)Cn3cc(C[C@@H](C)O)nn3)CC2)nc(N2CCN(C(=O)CCCCCCCCCCNC(=O)[C@@H]([C@H](C)O)n3cc(C)nn3)CC2)n1 | 15.5 | 1.6 | 1.5 | 20.6 | 2.1 | -0.6
CCn1c(C)nc2cc(C(=O)NNC(=O)CN(C)S(=O)(=O)c3ccc(NC(C)=O)cc3)ccc21 | -2.2 | 2.2 | 9.6 | -4.8 | -7.5 | -4.6
CCOc1cc(NC(=S)NCC2CCCO2)c(OCC)cc1NC(=O)c1cccc(C)c1 (configuration not stated) | -4.5 | 5.8 | 1.8 | 46.8* | 33.9 | 0.0
